Measurements as given in ChEMBL document CHEMBL5724801, “EUbOPEN Chemogenomics Library - Multiplex” (2024).
Several values for one entry are separate records, joined by “and”; a condition that tells them apart may be missing. Equal entries are not always repeated.

Tested on: HEK-293T
Experiment: Multiplex assay against HEK293T
Format: toxicity, cell-based
Settings: human, 12 h, 1 µM, compound concentration 1 uM
Procedure, shortened: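 Per cents of healthy-nucleus cells form the tubulin, mitochondrial-mass and membrane-permeability phenotype values. Live cells were stained at seeding with Hoechst33342, BioTracker Green Microtubule Cytoskeleton Dye, MitoTracker Red and Annexin V Alexa Fluor 680. After compound addition they were imaged on a CQ1 microscope at 37°C and 5% CO2, and CellPathfinder machine-learning gating split them into Hoechst high-intensity objects or normal cells, normal cells into healthy, pyknosed or fragmented nuclei, and pyknosed cells into mitotic or apoptotic.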

SMILES	Population Apoptotic (%)	Population Fragmented Nuclei (%)	Population Hoechst High Intensity Objects (%)	Population Membrane Permeable-Phenotype (%)	Population Mitochondria Different-Phenotype (%)	Population Mitotic Cells (%)	Population Normal (%)	Population Pyknosed Nuclei (%)	Total Cell Count	Population Healthy Nuclei (%)
CN1[C@@H](CC(=O)c2ccccc2)CCC[C@H]1C[C@H](O)c1ccccc1.Cl [LOBELINE HYDROCHLORIDE]	5.84% and 10.26%	1.05% and 2.84%	0.52% and 0%	0%	33.04% and 30%	94.16% and 89.74%	99.48% and 100%	40.31% and 82.98%	384 and 141	–
C[C@H](NC(=O)CNC(=O)c1cccc(Cl)c1)c1ccccc1	33% and 48%	5% and 6%	8% and 4%	0%	39% and 52%	66% and 51%	91% and 95%	15% and 9%	449 and 384	79% and 84%
CC(C)(C)c1cc(C(C)(C)C)c(NC(=O)c2c[nH]c3ccccc3c2=O)cc1O [IVACAFTOR]	10.06% and 8.26%	0% and 2.11%	0.3% and 0%	0.59% and 0%	31.76% and 13.33%	89.94% and 91.74%	99.7% and 100%	48.33% and 76.76%	330 and 142	51.67% and 21.13%
CCn1c(-c2ccncc2)cc2c1CCNC2=O	15.09% and 7.09%	1.92% and 1.82%	0.95% and 0%	2.72% and 0%	35.37% and 23.81%	84.91% and 92.91%	99.05% and 100%	50.96% and 85.45%	315 and 165	–

Same assay, conditions: human, 12 h, 1 µM, compound concentration 1 uM

SMILES	Population Tubulin-Different-Phenotype (%)
C[C@H](NC(=O)CNC(=O)c1cccc(Cl)c1)c1ccccc1	29% and 17%
CCn1c(-c2ccncc2)cc2c1CCNC2=O	7.48% and 14.29%

Same assay, conditions: human, 12 h, 10 µM, compound concentration 10 uM

SMILES	Population Apoptotic (%)	Population Fragmented Nuclei (%)	Population Healthy Nuclei (%)	Population Hoechst High Intensity Objects (%)	Population Membrane Permeable-Phenotype (%)	Population Mitochondria Different-Phenotype (%)	Population Mitotic Cells (%)	Population Normal (%)	Population Pyknosed Nuclei (%)	Total Cell Count
CN1[C@@H](CC(=O)c2ccccc2)CCC[C@H]1C[C@H](O)c1ccccc1.Cl [LOBELINE HYDROCHLORIDE]	13.08% and 13.61%	4.88% and 1.1%	49.83% and 17.68%	0% and 0.55%	0.7% and 0%	17.48% and 37.5%	86.92% and 86.39%	100% and 99.45%	45.3% and 81.22%	287 and 182
C[C@H](NC(=O)CNC(=O)c1cccc(Cl)c1)c1ccccc1	41% and 58%	6% and 7%	76% and 77%	7% and 13%	0%	54% and 61%	58% and 41%	92% and 86%	17% and 15%	362 and 272
CC(C)(C)c1cc(C(C)(C)C)c(NC(=O)c2c[nH]c3ccccc3c2=O)cc1O [IVACAFTOR]	31.3% and 21.05%	2.9% and 1.94%	–	0.72% and 0%	0%	27.01% and 57.89%	68.7% and 78.95%	99.28% and 100%	47.46% and 85.81%	278 and 155
CCn1c(-c2ccncc2)cc2c1CCNC2=O	15.05% and 13.74%	0.77% and 4.17%	–	0%	0% and 14.29%	31.51% and 14.29%	84.95% and 86.26%	100%	71.26% and 90.97%	261 and 144

Same assay, conditions: human, 12 h, 10 µM, compound concentration 10 uM

SMILES	Population Tubulin-Different-Phenotype (%)
C[C@H](NC(=O)CNC(=O)c1cccc(Cl)c1)c1ccccc1	39% and 33%
CCn1c(-c2ccncc2)cc2c1CCNC2=O	5.48% and 14.29%

Same assay, conditions: human, 24 h, 1 µM, compound concentration 1 uM

SMILES	Population Apoptotic (%)	Population Fragmented Nuclei (%)	Population Healthy Nuclei (%)	Population Hoechst High Intensity Objects (%)	Population Membrane Permeable-Phenotype (%)	Population Mitochondria Different-Phenotype (%)	Population Mitotic Cells (%)	Population Normal (%)	Population Pyknosed Nuclei (%)	Population Tubulin-Different-Phenotype (%)
CN1[C@@H](CC(=O)c2ccccc2)CCC[C@H]1C[C@H](O)c1ccccc1.Cl [LOBELINE HYDROCHLORIDE]	12.24% and 13.68%	2.04% and 2.68%	74.92% and 33.56%	0%	1.67% and 0%	11.3% and 14%	87.76% and 86.32%	100%	23.04% and 63.76%	10.46% and 6%
C[C@H](NC(=O)CNC(=O)c1cccc(Cl)c1)c1ccccc1	23% and 45%	9% and 7%	80% and 84%	4% and 2%	1% and 0%	25% and 32%	76% and 54%	95% and 97%	10% and 7%	15% and 9%
CC(C)(C)c1cc(C(C)(C)C)c(NC(=O)c2c[nH]c3ccccc3c2=O)cc1O [IVACAFTOR]	15.6% and 17.89%	0.58% and 1.37%	78.42% and 33.56%	0%	0.49% and 2.04%	13.02% and 8.16%	84.4% and 82.11%	100%	–	7.13% and 10.2%
CCn1c(-c2ccncc2)cc2c1CCNC2=O	31.73% and 15.24%	2.16% and 2.84%	–	0.27% and 0%	1.16% and 6.25%	23.17% and 18.75%	68.27% and 84.76%	99.73% and 100%	28.03% and 74.47%	32.43% and 18.75%

Same assay, conditions: human, 24 h, 1 µM, compound concentration 1 uM

SMILES	Total Cell Count
C[C@H](NC(=O)CNC(=O)c1cccc(Cl)c1)c1ccccc1	646 and 476
CCn1c(-c2ccncc2)cc2c1CCNC2=O	372 and 141

Same assay, conditions: human, 24 h, 10 µM, compound concentration 10 uM

SMILES	Population Apoptotic (%)	Population Fragmented Nuclei (%)	Population Healthy Nuclei (%)	Population Hoechst High Intensity Objects (%)	Population Membrane Permeable-Phenotype (%)	Population Mitochondria Different-Phenotype (%)	Population Mitotic Cells (%)	Population Normal (%)	Population Pyknosed Nuclei (%)	Population Tubulin-Different-Phenotype (%)
CN1[C@@H](CC(=O)c2ccccc2)CCC[C@H]1C[C@H](O)c1ccccc1.Cl [LOBELINE HYDROCHLORIDE]	16.35% and 24.8%	2.39% and 1.53%	69.95% and 34.69%	0%	1.52% and 1.47%	18.63% and 22.06%	83.65% and 75.2%	100%	27.66% and 63.78%	12.55% and 11.76%
C[C@H](NC(=O)CNC(=O)c1cccc(Cl)c1)c1ccccc1	43% and 58%	9% and 10%	77% and 78%	4% and 9%	0%	39% and 49%	56% and 41%	95% and 90%	12% and 11%	25% and 19%
CC(C)(C)c1cc(C(C)(C)C)c(NC(=O)c2c[nH]c3ccccc3c2=O)cc1O [IVACAFTOR]	52.29% and 35.25%	2.77% and 2.63%	–	0.82% and 0%	0% and 3.85%	–	47.71% and 64.75%	99.18% and 100%	30.19% and 80.26%	10.74% and 7.69%
CCn1c(-c2ccncc2)cc2c1CCNC2=O	46.45% and 34.13%	1.6% and 3.57%	–	0%	0%	30.77% and 44.44%	53.55% and 65.87%	100%	62% and 90%	–

Same assay, conditions: human, 24 h, 10 µM, compound concentration 10 uM

SMILES	Total Cell Count
CN1[C@@H](CC(=O)c2ccccc2)CCC[C@H]1C[C@H](O)c1ccccc1.Cl [LOBELINE HYDROCHLORIDE]	376 and 196
C[C@H](NC(=O)CNC(=O)c1cccc(Cl)c1)c1ccccc1	505 and 303
CC(C)(C)c1cc(C(C)(C)C)c(NC(=O)c2c[nH]c3ccccc3c2=O)cc1O [IVACAFTOR]	364 and 152
CCn1c(-c2ccncc2)cc2c1CCNC2=O	250 and 140

Same assay, conditions: human, 48 h, 1 µM, compound concentration 1 uM

SMILES	Population Apoptotic (%)	Population Fragmented Nuclei (%)	Population Healthy Nuclei (%)	Population Hoechst High Intensity Objects (%)	Population Membrane Permeable-Phenotype (%)	Population Mitochondria Different-Phenotype (%)	Population Mitotic Cells (%)	Population Normal (%)	Population Pyknosed Nuclei (%)	Population Tubulin-Different-Phenotype (%)
CN1[C@@H](CC(=O)c2ccccc2)CCC[C@H]1C[C@H](O)c1ccccc1.Cl [LOBELINE HYDROCHLORIDE]	7.27% and 13.92%	2.75% and 1.71%	84.62% and 53.14%	0%	5.33% and 1.08%	11.75% and 19.35%	92.73% and 86.08%	100%	–	–
C[C@H](NC(=O)CNC(=O)c1cccc(Cl)c1)c1ccccc1	19% and 30%	13%	80% and 81%	3% and 2%	0% and 2%	15% and 16%	80% and 70%	96% and 97%	5%	12% and 6%
CC(C)(C)c1cc(C(C)(C)C)c(NC(=O)c2c[nH]c3ccccc3c2=O)cc1O [IVACAFTOR]	8.49% and 16.88%	2.06% and 0.56%	89.56% and 55.93%	0.24% and 0.56%	3.45% and 1.01%	–	91.51% and 83.12%	99.76% and 99.44%	–	–
CCn1c(-c2ccncc2)cc2c1CCNC2=O	33.96% and 24.19%	5.74% and 0%	80.42% and 45.61%	0.78% and 0.87%	2.6% and 0%	61.36% and 40.38%	66.04% and 75.81%	99.22% and 99.13%	–	–

Same assay, conditions: human, 48 h, 1 µM, compound concentration 1 uM

SMILES	Total Cell Count
C[C@H](NC(=O)CNC(=O)c1cccc(Cl)c1)c1ccccc1	984 and 606

Same assay, conditions: human, 48 h, 10 µM, compound concentration 10 uM

SMILES	Population Fragmented Nuclei (%)	Population Healthy Nuclei (%)	Population Hoechst High Intensity Objects (%)	Population Membrane Permeable-Phenotype (%)	Population Mitochondria Different-Phenotype (%)	Population Mitotic Cells (%)	Population Normal (%)	Population Apoptotic (%)	Population Pyknosed Nuclei (%)	Population Tubulin-Different-Phenotype (%)
CN1[C@@H](CC(=O)c2ccccc2)CCC[C@H]1C[C@H](O)c1ccccc1.Cl [LOBELINE HYDROCHLORIDE]	2.84% and 1.89%	86.48% and 58.49%	0% and 0.75%	2.5% and 0%	30.22% and 37.42%	94.68% and 75.24%	100% and 99.25%	–	–	–
C[C@H](NC(=O)CNC(=O)c1cccc(Cl)c1)c1ccccc1	15% and 19%	77% and 72%	1% and 2%	0%	26% and 28%	55% and 64%	98% and 97%	44% and 35%	7%	18% and 16%
CC(C)(C)c1cc(C(C)(C)C)c(NC(=O)c2c[nH]c3ccccc3c2=O)cc1O [IVACAFTOR]	2.23% and 4%	84.89% and 46.29%	0.13% and 1.69%	2.48% and 1.23%	34.21% and 56.79%	82.65% and 59.77%	99.87% and 98.31%	17.35% and 40.23%	–	–
CCn1c(-c2ccncc2)cc2c1CCNC2=O	1.61% and 5.88%	–	0%	0%	82.35% and 78.57%	33.57% and 55.26%	100%	66.43% and 44.74%	57.43% and 83.82%	–

Same assay, conditions: human, 48 h, 10 µM, compound concentration 10 uM

SMILES	Total Cell Count
C[C@H](NC(=O)CNC(=O)c1cccc(Cl)c1)c1ccccc1	735 and 462
CCn1c(-c2ccncc2)cc2c1CCNC2=O	249 and 136
